Calls of active or inactive are those of the source. The rule behind the calls is not given here.
Tests used:
[1] = biological target: T1, NAD-dependent protein deacetylase sirtuin-2 (Homo sapiens, UniProt Q8IXJ6); experiment: Inhibition of recombinant human C-terminal His-tagged SIRT2 (50 to 389 end residues) expressed in Escherichia coli in presence of NAD+ by enzyme coupled SIRT-Glo assay
T1 sequence (Q8IXJ6 whole entry): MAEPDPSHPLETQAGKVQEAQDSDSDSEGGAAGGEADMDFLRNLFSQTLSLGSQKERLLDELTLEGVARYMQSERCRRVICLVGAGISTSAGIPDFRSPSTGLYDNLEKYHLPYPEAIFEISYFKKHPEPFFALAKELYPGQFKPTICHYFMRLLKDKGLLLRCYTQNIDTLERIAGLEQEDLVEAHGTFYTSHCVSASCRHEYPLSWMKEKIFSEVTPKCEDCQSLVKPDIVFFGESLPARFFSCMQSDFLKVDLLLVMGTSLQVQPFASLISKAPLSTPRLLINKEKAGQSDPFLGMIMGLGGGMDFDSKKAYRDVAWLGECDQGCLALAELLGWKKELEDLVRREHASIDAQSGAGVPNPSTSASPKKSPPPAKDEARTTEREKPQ

[2] = biological target: T1, NAD-dependent protein deacetylase sirtuin-2; experiment: Inhibition of recombinant human C-terminal His-tagged SIRT2 (50 to 389 end residues) expressed in Escherichia coli using tubulin-K40 peptide in presence of NAD+
[3] = biological target: T2, NAD-dependent protein deacetylase sirtuin-1 (Homo sapiens, UniProt Q96EB6); experiment: Inhibition of recombinant human N-terminal His-tagged SIRT1 (1 to 747 end residues) expressed in Escherichia coli using p53 derived (379 to 382 residues) fluorogenic peptide substrate RHKK(Ac)-AMC preincubated for 10 mins followed by substrate addition in presence of NAD+ by fluorescence assay
T2 sequence (Q96EB6 whole entry): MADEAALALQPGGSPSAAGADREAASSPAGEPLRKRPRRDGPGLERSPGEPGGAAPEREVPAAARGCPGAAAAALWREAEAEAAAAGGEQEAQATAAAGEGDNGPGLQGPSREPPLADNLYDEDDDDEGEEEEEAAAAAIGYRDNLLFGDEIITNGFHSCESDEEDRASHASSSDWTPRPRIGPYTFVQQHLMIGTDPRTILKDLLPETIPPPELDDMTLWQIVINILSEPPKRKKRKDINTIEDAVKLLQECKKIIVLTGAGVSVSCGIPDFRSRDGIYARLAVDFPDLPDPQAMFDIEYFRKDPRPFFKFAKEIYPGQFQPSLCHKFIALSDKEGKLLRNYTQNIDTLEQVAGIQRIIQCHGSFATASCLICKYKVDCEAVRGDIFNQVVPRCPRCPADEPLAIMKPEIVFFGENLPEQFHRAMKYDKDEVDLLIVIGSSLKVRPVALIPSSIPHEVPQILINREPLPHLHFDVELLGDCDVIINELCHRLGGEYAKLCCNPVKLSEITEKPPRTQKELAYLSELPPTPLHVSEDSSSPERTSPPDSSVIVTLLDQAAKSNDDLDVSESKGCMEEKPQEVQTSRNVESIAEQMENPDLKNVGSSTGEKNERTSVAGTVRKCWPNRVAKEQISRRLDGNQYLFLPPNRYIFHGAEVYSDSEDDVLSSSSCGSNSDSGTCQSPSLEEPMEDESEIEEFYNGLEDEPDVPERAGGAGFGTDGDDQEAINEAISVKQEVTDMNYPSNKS
In short: (§1)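 Two-step fluorogenic assay with p53 379–382 RHKK(Ac)-AMC. Compound (from 10 mM DMSO stock) preincubated ~10 min with human SIRT before substrate addition. Developer then releases fluorophore, read at ex 360/em 460 nm.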

[4] = biological target: NAD-dependent protein deacylase sirtuin-5, mitochondrial (Homo sapiens, UniProt Q9NXA8); experiment: Inhibition of recombinant human N-terminal His-tagged SIRT5 (37 to 310 end residues) expressed in Escherichia coli using Ac-K(Succ)-AMC as substrate in presence of NAD+ by fluorescence assay
NAD-dependent protein deacylase sirtuin-5, mitochondrial, sequence (Q9NXA8 whole entry, the tested form may be a part): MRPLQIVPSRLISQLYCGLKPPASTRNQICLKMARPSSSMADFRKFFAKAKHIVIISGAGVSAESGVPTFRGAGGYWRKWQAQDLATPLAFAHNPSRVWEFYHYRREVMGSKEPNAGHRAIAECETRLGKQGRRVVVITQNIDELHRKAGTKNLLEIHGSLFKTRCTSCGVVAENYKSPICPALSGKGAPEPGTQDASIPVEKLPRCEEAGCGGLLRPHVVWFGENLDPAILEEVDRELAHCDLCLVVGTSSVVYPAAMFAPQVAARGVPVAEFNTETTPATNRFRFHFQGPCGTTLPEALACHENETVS

[5] = biological target: T3, NAD-dependent protein deacetylase sirtuin-3, mitochondrial (Homo sapiens, UniProt Q9NTG7); experiment: Inhibition of recombinant human N-terminal GST-tagged SIRT3 (101 to 399 residues) expressed in Escherichia coli using p53 derived (379 to 382 residues) fluorogenic peptide substrate RHKK(Ac)-AMC) preincubated for 10 mins followed by substrate addition in presence of NAD+ by fluorescence assay
T3 sequence (Q9NTG7 whole entry): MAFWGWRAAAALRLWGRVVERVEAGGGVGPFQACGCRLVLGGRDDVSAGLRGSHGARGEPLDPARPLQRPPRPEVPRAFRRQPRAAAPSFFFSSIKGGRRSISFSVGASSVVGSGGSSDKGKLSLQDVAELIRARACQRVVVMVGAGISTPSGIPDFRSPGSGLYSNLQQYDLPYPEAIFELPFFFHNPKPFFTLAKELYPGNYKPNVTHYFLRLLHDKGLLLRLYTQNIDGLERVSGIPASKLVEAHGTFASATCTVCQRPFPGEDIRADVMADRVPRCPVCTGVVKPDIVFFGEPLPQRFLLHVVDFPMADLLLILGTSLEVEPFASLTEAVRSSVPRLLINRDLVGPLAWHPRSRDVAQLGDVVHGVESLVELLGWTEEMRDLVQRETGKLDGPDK

Homo sapiens [6] = organism: Homo sapiens; experiment: Selectivity ratio of IC50 for recombinant human N-terminal His-tagged SIRT1 (1 to 747 end residues) expressed in Escherichia coli to IC50 for recombinant human C-terminal His-tagged SIRT2 (50 to 389 end residues) expressed in Escherichia coli
Homo sapiens [7] = organism: Homo sapiens; experiment: Selectivity ratio of IC50 for recombinant human N-terminal GST-tagged SIRT3 (101 to 399 residues) expressed in Escherichia coli to IC50 for recombinant human C-terminal His-tagged SIRT2 (50 to 389 end residues) expressed in Escherichia coli
[8] = biological target: T4, NAD-dependent protein deacetylase sirtuin-2 (Homo sapiens) (UniProt Q8IXJ6); experiment: Inhibition of SIRT2 in human MCF7 cells assessed as increase in alpha-tubulin K40 acetylation level at 20 uM after 24 hrs in presence of TSA by Western blot analysis; assay type: cell-based
T4 sequence (whole entry): T1 sequence (Q8IXJ6 whole entry)
In short: (§2)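 MCF-7 cells (ATCC, authenticated) kept in DMEM with 10% FCS, penicillin/streptomycin and 2 mM glutamine at 37 °C under 10% CO2. Treated 24 h with compound at 0, 1, 10, 20, 30 or 50 μM plus 50 nM TSA to block non-sirtuin HDACs. NP40 lysates (20 μg protein, BCA-quantified) run on SDS-PAGE and Western blotted for acetyl-K40 α-tubulin, total α-tubulin and β-actin; ECL detection.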

[9] = biological target: T4, NAD-dependent protein deacetylase sirtuin-2 (Homo sapiens); experiment: Inhibition of SIRT2 in human MCF7 cells assessed as increase in alpha-tubulin K40 acetylation level at 50 uM after 24 hrs in presence of TSA by Western blot analysis; assay type: cell-based; in short: as §2
[10] = biological target: T1, NAD-dependent protein deacetylase sirtuin-2; experiment: (§3) Inhibition of recombinant human C-terminal His-tagged SIRT2 (50 to 389 end residues) expressed in Escherichia coli using p53 derived (379 to 382 residues) fluorogenic peptide substrate RHKK(Ac)-AMC preincubated for 10 mins followed by substrate addition in presence of NAD+ by fluorescence assay; in short: as §1
[11] = biological target: T4, NAD-dependent protein deacetylase sirtuin-2 (Homo sapiens); experiment: as §3, with “coli at 10 uM” for “coli”, “assay relative to control” for “assay”; in short: as §1
[12] = biological target: T2, NAD-dependent protein deacetylase sirtuin-1; experiment: Inhibition of human SIRT1 (133 to 747 residues) using (Z-Lys(Acetyl)-AMC) as substrate after 4 hrs in presence of NAD+ by fluorescence assay
[13] = biological target: NAD-dependent protein deacylase sirtuin-6 (Homo sapiens, UniProt Q8N6T7); experiment: Inhibition of human SIRT6 (13 to 308 residues) using Ac-EALPKK(Myristoyl)TGG-NH2 as substrate after 10 mins in presence of NAD+ by fluorescence assay
NAD-dependent protein deacylase sirtuin-6, sequence (Q8N6T7 whole entry, the tested form may be a part): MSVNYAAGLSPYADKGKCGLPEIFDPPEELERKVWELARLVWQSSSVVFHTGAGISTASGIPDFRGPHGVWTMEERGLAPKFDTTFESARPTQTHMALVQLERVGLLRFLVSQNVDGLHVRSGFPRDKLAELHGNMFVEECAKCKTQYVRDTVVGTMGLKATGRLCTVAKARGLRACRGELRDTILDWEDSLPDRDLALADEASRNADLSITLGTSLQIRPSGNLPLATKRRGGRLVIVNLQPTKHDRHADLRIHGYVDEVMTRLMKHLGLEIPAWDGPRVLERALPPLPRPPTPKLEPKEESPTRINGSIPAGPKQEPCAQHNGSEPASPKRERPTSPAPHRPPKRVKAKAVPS

[14] = biological target: T4, NAD-dependent protein deacetylase sirtuin-2 (Homo sapiens); experiment: Inhibition of SIRT2 in human MCF7 cells assessed as increase in alpha-tubulin K40 acetylation level at 1 to 50 uM after 24 hrs in presence of TSA by Western blot analysis; assay type: cell-based; in short: as §2
[15] = biological target: T4, NAD-dependent protein deacetylase sirtuin-2 (Homo sapiens); experiment: Inhibition of SIRT2 in human MCF7 cells assessed as increase in alpha-tubulin K40 acetylation level after 24 hrs in presence of TSA by Western blot analysis; assay type: cell-based; in short: as §2
[16] = biological target: T4, NAD-dependent protein deacetylase sirtuin-2 (Homo sapiens); experiment: Inhibition of SIRT2 in human MCF7 cells assessed as increase in alpha-tubulin K40 acetylation level at 10 to 50 uM after 24 hrs in presence of TSA by Western blot analysis; assay type: cell-based; in short: as §2
[17] = biological target: T2, NAD-dependent protein deacetylase sirtuin-1; experiment: Inhibition of human SIRT1
In short: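 Compounds were pre-incubated with human SIRT about 10 min before substrate addition, then developer added. Read ex 360/em 460 nm; activity relative to DMSO; sigmoidal 10-dose IC50, n = 2; suramin positive control.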

| IC50 [3] [µM] | IC50 [5] [µM] | Ratio IC50 (Homo sapiens [6]) | Ratio IC50 (Homo sapiens [7]) | IC50 [10] [µM] | inhibition [11] [%] | SMILES | other results |
| --- | --- | --- | --- | --- | --- | --- | --- |
| > 100 | > 100 | > 100 | > 100 |  |  | COc1ccc2ccccc2c1Cn1cnc2sc3c(c2c1=O)CCC(NCc1cccnc1)C3 (configuration not stated) | IC50 [1]: 0.17 µM; Ki [2]: 0.62 µM; IC50 [4]: > 100 µM; inhibition [8]: Active; inhibition [9]: inactive |
| 42.1 | > 100 | 108 | > 256 | 0.39 | 97 | N#Cc1ccc(CNC2CCc3c(sc4ncn(Cc5cccc6cccnc56)c(=O)c34)C2)cc1 (configuration not stated) |  |
|  |  |  |  |  |  | Cc1cc(C)nc(SCC(=O)Nc2ncc(Cc3cccc4ccccc34)s2)n1 | IC50 [12]: > 100 µM; IC50 [13]: > 200 µM |
|  |  |  |  |  | 22 | O=c1c2c3c(sc2ncn1Cc1ccccc1)CC(NCC1CCCO1)CC3 (configuration not stated) | inhibition [14]: inactive |
| 129 | 18 | 222 | 31 | 0.58 | 96 | COc1ccc(Cn2cnc3sc4c(c3c2=O)CCC(NCc2c(C)noc2C)C4)c2ccccc12 (configuration not stated) | inhibition [15]: Dose-dependent effect; inhibition [16]: Active |
|  |  |  |  |  |  | N#C/C(=C\c1ccc(-c2cc(Cl)ccc2Cl)o1)C(=O)Nc1cccc2ncccc12 | inhibition [16]: Active; IC50 [17]: > 50 µM |
| 13.8 |  |  |  | 0.73 | 94 | COc1ccc(Cn2cnc3sc4c(c3c2=O)CCC(NC2CCCC2)C4)c2ccccc12 (configuration not stated) |  |
| 119 |  |  |  | 0.65 | 96 | COc1ccc(CNC2CCc3c(sc4ncn(Cc5c(OC)ccc6ccccc56)c(=O)c34)C2)cc1 (configuration not stated) |  |
|  |  |  |  | 3.82 | 86 | COc1ccc(CNC2CCc3c(sc4ncn(Cc5ccc6ccccc6c5)c(=O)c34)C2)cc1 (configuration not stated) |  |
